Measurements taken from ChEMBL document CHEMBL5104174, “Development of tumor-targeting aza-vesamicol derivatives with high affinity for sigma receptors for cancer theranostics” (RSC Med Chem, 2022).
pKi: −log10 of the molar value. Blank lines part the entries; values can stand above or below the compound they belong to.

Key:
[1] = target: Sigma non-opioid intracellular receptor 1 (Rattus norvegicus, UniProt Q9R0C9); assay: Displacement of (+)-[3H]pentazocine from sigma-1 receptor in Sprague-Dawley rat cerebral membrane incubated for 90 mins by liquid scintillation counter analysis; type: cell membranes, Cerebrum
[2] = target: T1, Sigma intracellular receptor 2 (Rattus norvegicus, UniProt Q5U3Y7); assay: Displacement of [3H]DTG from sigma-2 receptor in Sprague-Dawley rat liver membrane incubated for 90 mins in presence of by liquid scintillation counter analysis (+)-pentazocine by liquid scintillation counter analysis; type: cell membranes
T1 sequence (Q5U3Y7 whole entry): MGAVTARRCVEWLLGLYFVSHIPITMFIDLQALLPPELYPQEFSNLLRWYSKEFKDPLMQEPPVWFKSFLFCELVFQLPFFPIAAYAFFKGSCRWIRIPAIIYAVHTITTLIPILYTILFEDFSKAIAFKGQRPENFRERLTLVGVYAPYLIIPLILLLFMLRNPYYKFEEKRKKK

[3] = Drug uptake in human DU-145 cells assessed as radioactivity at 3.7 kBq incubated for 15 to 120 mins; type: ADME, cell-based; details: time 15-120 min
Outline: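 DU-145 cells grown in RPMI 1640 with 10% FBS, seeded and pre-incubated 24 h. Washed with ice-cold PBS, lysed in 1 M NaOH, counted and normalized to BCA protein. Mean ± SD.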

[4] = 1-Octanol/PBS partition coefficient, logP of the compound at pH 7.4 by shake flask method; type: physicochemical
Outline: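 Radioiodinated tracer partitioned between 1-octanol and 0.1 M phosphate buffer pH 7.4 by shake-flask. Ratio of radioactivity in octanol to that in buffer, expressed as log P. Mean ± SD of four samples.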

[5] = Stability of the compound in pH 7.4 phosphate buffer assessed as parent compound remaining at 22 to 82 kBq incubated for 24 hrs by RP-HPLC analysis; type: physicochemical; details: dose 22-82 kBq, read-out: Stability
[6] = Metabolic stability in mouse plasma assessed parent compound remaining at 74 to 93 kBq incubated for 1 hrs by RP-HPLC analysis; type: ADME, cell-free; details: dose 74-93 kBq, read-out: Stability
Outline: (§1)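 Ice-cold acetonitrile added, centrifuged 1700 g for 15 min at 4 °C, filtered 0.45 μm. Intact tracer measured by RP-HPLC; mean ± SD of three samples.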

[7] = Metabolic stability in mouse plasma assessed parent compound remaining at 74 to 93 kBq incubated for 24 hrs by RP-HPLC analysis; type: ADME, cell-free; details: dose 74-93 kBq, read-out: Stability; outline: as §1
[8] = Biodistribution in ddY mouse blood assessed as blood clearance by measuring radioactivity at 18 to 33 kBq, iv […] and measured upto 24 hrs post-injection by gamma counter analysis; type: ADME, organism-based; details: in vivo, dose 18-33 kBq
Outline: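 Male ddY mice, 6 weeks old, 28–30 g. Sacrificed at 10, 30 min, 1, 4, 8 and 24 h postinjection. Tissue radioactivity counted in a gamma counter.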

[9] = Biodistribution in ddY mouse neck assessed as radioactivity at 18 to 33 kBq, […] by gamma counter analysis; type: ADME, organism-based; details: in vivo, iv, dose 18-33 kBq
[10] = Drug uptake in tumor of Balb/c mouse xenografted with human DU-145 cells assessed as radioactivity at 37 kBq, iv and measured upto 24 hrs post-injection by gamma counter analysis; type: ADME, organism-based, Neoplasm; details: in vivo
Outline: (§2)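 About 5 × 10⁶ DU-145 cells injected sc into the right dorsum of 4-week-old male BALB/c nude mice. Sacrificed at 1 and 24 h. Gamma counting, expressed as % injected dose, mean ± SD.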

[11] = Drug uptake in tumor of Balb/c mouse xenografted with human DU-145 cells assessed as radioactivity at 37 kBq, iv and measured after 1 hrs post-injection by gamma counter analysis; type: ADME, organism-based, Neoplasm; details: in vivo; outline: as §2
[12] = Drug uptake in tumor of Balb/c mouse xenografted with human DU-145 cells at 38 MBq, iv and measured after 24 hrs post-injection by SPECT/CT analysis; type: ADME, organism-based, Neoplasm; details: in vivo
Outline: (§3)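 DU-145 sc xenografts in BALB/c nude mice. HPLC-purified 123I-tracer given iv, 50 MBq or 38 MBq per tracer. Small-animal SPECT/CT at 24 h postinjection, 0.8 mm voxels.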

[13] = Drug uptake in pancreas of Balb/c mouse xenografted with human DU-145 cells at 38 MBq, iv and measured after 24 hrs post-injection by SPECT/CT analysis; type: ADME, organism-based; details: in vivo; outline: as §3
[14] = Drug uptake in thyroid gland of Balb/c mouse xenografted with human DU-145 cells at 38 MBq, iv and measured after 24 hrs post-injection by SPECT/CT analysis; type: ADME, organism-based; details: in vivo; outline: as §3
[15] = Biodistribution in liver of Balb/c mouse xenografted with human DU-145 cells assessed as radioactivity at 37 kBq, iv and measured upto 24 hrs post-injection by gamma counter analysis; type: ADME, organism-based; details: in vivo; outline: as §2
[16] = Biodistribution in kidney of Balb/c mouse xenografted with human DU-145 cells assessed as radioactivity at 37 kBq, iv and measured upto 24 hrs post-injection by gamma counter analysis; type: ADME, organism-based; details: in vivo; outline: as §2
[17] = Biodistribution in lung of Balb/c mouse xenografted with human DU-145 cells assessed as radioactivity at 37 kBq, iv and measured upto 24 hrs post-injection by gamma counter analysis; type: ADME, organism-based; details: in vivo; outline: as §2
[18] = Drug uptake in tumor of Balb/c mouse xenografted with human DU-145 cells at 50 MBq, iv and measured after 24 hrs post-injection by SPECT/CT analysis; type: ADME, organism-based, Neoplasm; details: in vivo; outline: as §3
[19] = Drug uptake in pancreas of Balb/c mouse xenografted with human DU-145 cells at 50 MBq, iv and measured after 24 hrs post-injection by SPECT/CT analysis; type: ADME, organism-based; details: in vivo; outline: as §3
[20] = Drug uptake in thyroid gland of Balb/c mouse xenografted with human DU-145 cells at 50 MBq, iv and measured after 24 hrs post-injection by SPECT/CT analysis; type: ADME, organism-based; details: in vivo; outline: as §3

Chain of Sigma non-opioid intracellular receptor 1 (Q9R0C9 whole entry): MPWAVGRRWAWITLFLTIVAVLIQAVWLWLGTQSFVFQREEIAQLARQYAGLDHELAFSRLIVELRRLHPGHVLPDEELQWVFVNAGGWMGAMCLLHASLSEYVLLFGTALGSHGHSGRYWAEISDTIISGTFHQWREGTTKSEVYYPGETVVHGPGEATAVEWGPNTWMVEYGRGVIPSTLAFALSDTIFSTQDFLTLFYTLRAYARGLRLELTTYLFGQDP

pKi [1]: 7.71
pKi [2]: 7.49
Structure (SMILES): O[C@H]1CCCC[C@@H]1N1CCN(CCCc2ccccc2Br)CC1 (relative stereo)

Drug uptake [3]: Active
logD [4]: 2.5
remaining at 24 h [5]: 96.3%
remaining at 1 h [6]: 96.5%
remaining at 24 h [7]: 94.8%
Drug uptake [8]: Active
Drug uptake [9]: Active
Drug uptake [10]: Active
Drug uptake [11]: Active
Structure (SMILES): O[C@H]1CCC[C@@H]1N1CCN(CCCc2cccc([125I])c2)CC1 (relative stereo)

Drug uptake [12]: Active
Drug uptake [13]: Active
Drug uptake [14]: Active
Structure (SMILES): O[C@H]1CCC[C@@H]1N1CCN(CCCc2cccc([123I])c2)CC1 (relative stereo)

pKi [1]: 7.91
pKi [2]: 6.86
Structure (SMILES): O[C@H]1CCC[C@@H]1N1CCN(CCc2cccc(Br)c2)CC1 (relative stereo)

Drug uptake [10]: Active
Drug uptake [15]: Active
Drug uptake [16]: Active
Drug uptake [17]: Active
Structure (SMILES): O[C@H]1CCCC[C@@H]1N1CCC(c2ccc([125I])cc2)CC1

pKi [1]: 8.01
pKi [2]: 7.35
Structure (SMILES): O[C@H]1CCCC[C@@H]1N1CCN(CCc2ccc(Br)cc2)CC1 (relative stereo)

pKi [1]: 8.32
pKi [2]: 8.09
Structure (SMILES): O[C@H]1CCC[C@@H]1N1CCN(CCCc2cccc(Br)c2)CC1 (relative stereo)

pKi [1]: 7.76
pKi [2]: 7.60
Structure (SMILES): O[C@H]1CCCC[C@@H]1N1CCN(CCc2cccc(Br)c2)CC1 (relative stereo)

Drug uptake [18]: Active
Drug uptake [19]: Active
Drug uptake [20]: Active
Structure (SMILES): O[C@H]1CCC[C@@H]1N1CCN(CCc2cccc([123I])c2)CC1 (relative stereo)

Drug uptake [10]: Active
Drug uptake [15]: Active
Drug uptake [16]: Active
Drug uptake [17]: Active
Structure (SMILES): O[C@H]1CCCC[C@@H]1N1CCN(CCCc2ccc([125I])cc2)CC1 (relative stereo)

pKi [1]: 7.67
pKi [2]: 6.43
Structure (SMILES): O[C@H]1CCC[C@@H]1N1CCN(CCc2ccccc2Br)CC1 (relative stereo)

pKi [1]: 7.43
pKi [2]: 6.94
Structure (SMILES): O[C@H]1CCC[C@@H]1N1CCN(CCCc2ccccc2Br)CC1 (relative stereo)

Drug uptake [3]: Active
logD [4]: 2.08
remaining at 24 h [5]: 96.9%
remaining at 1 h [6]: 95.6%
remaining at 24 h [7]: 81.3%
Drug uptake [8]: Active
Drug uptake [9]: Active
Drug uptake [10]: Active
Drug uptake [11]: Active
Structure (SMILES): O[C@H]1CCC[C@@H]1N1CCN(CCc2cccc([125I])c2)CC1 (relative stereo)

pKi [1]: 8.36
pKi [2]: 7.59
Structure (SMILES): O[C@H]1CCCC[C@@H]1N1CCN(CCCc2ccc(Br)cc2)CC1 (relative stereo)

pKi [1]: 8.10
pKi [2]: 7.13
Structure (SMILES): O[C@H]1CCC[C@@H]1N1CCN(CCc2cccc(I)c2)CC1 (relative stereo)

pKi [1]: 8.00
pKi [2]: 6.83
Structure (SMILES): O[C@H]1CCC[C@@H]1N1CCN(CCc2ccc(Br)cc2)CC1 (relative stereo)

pKi [1]: 8.09
pKi [2]: 7.90
Structure (SMILES): O[C@H]1CCC[C@@H]1N1CCN(CCCc2ccc(Br)cc2)CC1 (relative stereo)

pKi [1]: 7.84
pKi [2]: 7.77
Structure (SMILES): O[C@H]1CCC[C@@H]1N1CCN(CCCc2cccc(I)c2)CC1 (relative stereo)

pKi [1]: 7.99
pKi [2]: 7.38
Structure (SMILES): O[C@H]1CCCC[C@@H]1N1CCN(CCc2ccccc2Br)CC1 (relative stereo)

pKi [1]: 8.11
pKi [2]: 7.65
Structure (SMILES): O[C@H]1CCCC[C@@H]1N1CCN(CCCc2cccc(Br)c2)CC1 (relative stereo)
